In ChEMBL document CHEMBL4038340, “Development of Novel Peptide-Based Michael Acceptors Targeting Rhodesain and Falcipain-2 for the Treatment of Neglected Tropical Diseases (NTDs)” (J Med Chem, 2017):
Activity calls are given as the source filed them. The calls are words filed in the database; no cut-off is given here.

Columns and labels:
[1] = system: Trypanosoma brucei brucei; assay: Antiparasitic activity against bloodstream form of Trypanosoma brucei brucei 449 after 24 hrs by ATPlite assay; assay type: functional; settings: Trypanosoma brucei, 449, 24 h
Rhodesain = Rhodesain (Trypanosoma brucei rhodesiense, UniProt Q95PM0); assay: Inhibition of recombinant Trypanosoma brucei rhodesiense rhodesain expressed in Pichia pastoris using Cbz-Phe-Arg-AMC as substrate after 30 min by fluorescence assay
Rhodesain, sequence (Q95PM0 whole entry): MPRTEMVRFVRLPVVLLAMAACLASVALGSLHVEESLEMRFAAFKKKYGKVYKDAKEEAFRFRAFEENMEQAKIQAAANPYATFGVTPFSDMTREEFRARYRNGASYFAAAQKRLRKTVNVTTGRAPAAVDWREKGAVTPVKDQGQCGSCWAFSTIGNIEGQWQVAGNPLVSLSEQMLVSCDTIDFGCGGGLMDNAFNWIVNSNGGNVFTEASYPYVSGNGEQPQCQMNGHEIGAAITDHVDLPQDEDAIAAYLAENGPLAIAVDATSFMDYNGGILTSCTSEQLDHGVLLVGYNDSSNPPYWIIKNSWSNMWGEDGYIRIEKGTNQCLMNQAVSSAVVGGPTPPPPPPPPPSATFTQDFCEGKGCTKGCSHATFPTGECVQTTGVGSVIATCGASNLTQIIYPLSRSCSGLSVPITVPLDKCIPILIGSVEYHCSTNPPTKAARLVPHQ
How it was run: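 Recombinant rhodesain with fluorogenic Cbz-Phe-Arg-AMC substrate. Compounds were first screened at a fixed 50 µM, with DMSO as negative control and an irreversible clan CA cysteine-protease inhibitor as positive control. Continuous assays at seven inhibitor concentrations, from minimally to fully inhibitory, gave kinac (min-1) and Ki, with k2nd = kinac/Ki (M-1 min-1).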

[2] = Selectivity index, ratio of CC50 for human HeLa cells to EC50 for Trypanosoma brucei brucei 449 for 48 hrs; assay type: toxicity, cell-based; settings: read-out: Ratio CC50/EC50
[3] = Cytotoxicity against human HeLa cells assessed as decrease in cell viability after 48 hrs by MTT assay; assay type: cell-based
[4] = target: Rhodesain (Trypanosoma brucei rhodesiense) (UniProt Q95PM0); assay: Inhibition of recombinant Trypanosoma brucei rhodesiense rhodesain expressed in Pichia pastoris assessed as first order rate constant using Cbz-Phe-Arg-AMC as substrate after 30 mins by fluorescence assay
Rhodesain (Trypanosoma brucei rhodesiense), sequence (Q95PM0 1-450): as the sequence (Q95PM0 whole entry) above
How it was run: (§1)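 Recombinant rhodesain with fluorogenic substrate Cbz-Phe-Arg-AMC. Preliminary screen at a fixed inhibitor concentration of 50 µM. Equal volume of DMSO served as negative control and E-64 as irreversible positive control. Active compounds went on to continuous assays at seven concentrations, from minimally to fully inhibitory, giving kinac (min-1), Ki (nM) and k2nd = kinac/Ki (M-1 min-1).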

[5] = system: Trypanosoma brucei brucei; assay: Antiparasitic activity against bloodstream form of Trypanosoma brucei brucei 449 after 48 hrs by ATPlite assay; assay type: functional; settings: Trypanosoma brucei, 449, 48 h
Procathepsin L [6] = target: T1, Procathepsin L (Homo sapiens, UniProt P07711); assay: Inhibition of human cathepsin L using Cbz-Phe-Arg-AMC as substrate after 10 mins by fluorescence assay
Target sequence in this assay (P07711 whole entry): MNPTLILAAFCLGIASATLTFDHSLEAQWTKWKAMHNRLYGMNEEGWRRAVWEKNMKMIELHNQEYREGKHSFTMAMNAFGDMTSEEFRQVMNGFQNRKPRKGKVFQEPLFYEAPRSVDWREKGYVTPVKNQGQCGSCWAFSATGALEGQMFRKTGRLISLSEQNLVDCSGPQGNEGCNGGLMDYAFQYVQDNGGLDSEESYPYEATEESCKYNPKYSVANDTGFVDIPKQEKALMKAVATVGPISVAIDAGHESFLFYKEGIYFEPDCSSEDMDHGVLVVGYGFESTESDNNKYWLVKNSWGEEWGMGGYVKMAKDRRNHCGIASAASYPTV

Procathepsin L [7] = target: T1, Procathepsin L; assay: Inhibition of human cathepsin L assessed as first order rate constant using Cbz-Phe-Arg-AMC as substrate after 10 mins by fluorescence assay
Target sequence in this assay (P07711 114-333 limits assumed): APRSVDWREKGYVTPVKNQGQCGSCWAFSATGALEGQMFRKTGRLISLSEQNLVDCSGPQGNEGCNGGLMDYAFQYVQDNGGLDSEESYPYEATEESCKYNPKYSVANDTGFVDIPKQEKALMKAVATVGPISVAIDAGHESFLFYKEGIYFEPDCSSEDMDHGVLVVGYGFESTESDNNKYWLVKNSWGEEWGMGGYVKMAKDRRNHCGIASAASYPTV

[8] = target: Rhodesain (Trypanosoma brucei rhodesiense) (UniProt Q95PM0); assay: Inhibition of recombinant Trypanosoma brucei rhodesiense rhodesain expressed in Pichia pastoris assessed as second order rate constant using Cbz-Phe-Arg-AMC as substrate after 30 mins by fluorescence assay; how it was run: as §1
Falcipain 2 = target: T2, Falcipain 2 (Plasmodium falciparum, UniProt Q9N6S8); assay: Inhibition of recombinant Plasmodium falciparum falcipain-2 expressed in Escherichia coli M15(pREP4) using Cbz-Phe-Arg-AMC as substrate by fluorescence assay
T2 sequence (Q9N6S8 whole entry): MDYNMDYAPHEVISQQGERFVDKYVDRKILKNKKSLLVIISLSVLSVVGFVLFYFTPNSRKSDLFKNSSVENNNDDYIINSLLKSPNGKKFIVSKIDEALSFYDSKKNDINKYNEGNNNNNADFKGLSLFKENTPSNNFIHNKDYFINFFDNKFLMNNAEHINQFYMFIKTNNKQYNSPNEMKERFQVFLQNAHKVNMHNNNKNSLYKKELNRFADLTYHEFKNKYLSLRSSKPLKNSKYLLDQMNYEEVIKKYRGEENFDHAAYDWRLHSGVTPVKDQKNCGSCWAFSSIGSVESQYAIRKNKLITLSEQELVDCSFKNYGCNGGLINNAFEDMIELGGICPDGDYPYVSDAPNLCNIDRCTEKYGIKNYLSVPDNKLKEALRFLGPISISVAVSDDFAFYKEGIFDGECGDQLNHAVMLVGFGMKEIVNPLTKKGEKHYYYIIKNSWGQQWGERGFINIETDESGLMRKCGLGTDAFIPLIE

Plasmodium falciparum = assay: Antiparasitic activity against Plasmodium falciparum W2 after 48 hrs by YOYO-1 probe-based flow cytometry; assay type: functional; settings: W2, 48 h
Procathepsin L [9] = target: T1, Procathepsin L; assay: Inhibition of human cathepsin L assessed as second order rate constant using Cbz-Phe-Arg-AMC as substrate after 10 mins by fluorescence assay
Target sequence in this assay (P07711 114-333 limits assumed): as the sequence (P07711 114-333 limits assumed) above

[10] = target: Rhodesain (Trypanosoma brucei rhodesiense) (UniProt Q95PM0); assay: Inhibition of recombinant Trypanosoma brucei rhodesiense rhodesain expressed in Pichia pastoris using Cbz-Phe-Arg-AMC as substrate at 50 uM after 30 mins by fluorescence assay; how it was run: as §1

## CC(=O)/C=C/[C@H](CCc1ccccc1)NC(=O)[C@H](CC(C)C)NC(=O)OCc1ccccc1
[1]
  EC50: 3.85 µM
Rhodesain
  Ki: 0.5 nM
[2]
  selectivity ratio at 48 h: 3
[3]
  CC50 at 48 h: 9.58 µM
[4]
  Kinact: 0.0016 min⁻¹
[5]
  EC50: 3.2 µM
Procathepsin L [6]
  Ki: 0.11 µM
Procathepsin L [7]
  Kinact: 0.0013 min⁻¹
[8]
  K: 3800 ×10³ /M/min
Falcipain 2
  IC50: 0.25 µM
Plasmodium falciparum
  EC50: 3.16 µM
Procathepsin L [9]
  K: 13 ×10³ /M/min

## O=C(N[C@@H](Cc1ccccc1)C(=O)N[C@H](/C=C/S(=O)(=O)c1ccccc1)CCc1ccccc1)OCc1ccccc1
[1]
  EC50: 23.7 µM
Rhodesain
  Ki: 5 nM
[4]
  Kinact: 0.0033 min⁻¹
[5]
  EC50: 18.5 µM
Procathepsin L [6]
  Ki: 0.29 µM
Procathepsin L [7]
  Kinact: 0.0014 min⁻¹
[8]
  K: 663 ×10³ /M/min
Falcipain 2
  IC50: 7.33 µM
Plasmodium falciparum
  EC50: > 10 µM
Procathepsin L [9]
  K: 4.4 ×10³ /M/min

## CC(C)C[C@H](NC(=O)OCc1ccc([N+](=O)[O-])cc1)C(=O)N[C@H](/C=C/C#N)CCc1ccccc1
[10]
  inhibition: inactive
Falcipain 2
  IC50: > 50 µM
Plasmodium falciparum
  EC50: > 10 µM

## COC(=O)/C=C/[C@H](CCc1ccccc1)NC(=O)[C@H](Cc1ccccc1)NC(=O)OCc1ccccc1
[1]
  EC50: 12.9 µM
Rhodesain
  Ki: 2 nM
[4]
  Kinact: 0.0018 min⁻¹
[5]
  EC50: 8.28 µM
Procathepsin L [6]
  Ki: 0.027 µM
Procathepsin L [7]
  Kinact: 0.004 min⁻¹
[8]
  K: 919 ×10³ /M/min
Falcipain 2
  IC50: > 50 µM
Plasmodium falciparum
  EC50: > 10 µM
Procathepsin L [9]
  K: 153 ×10³ /M/min

## CC(C)C[C@H](NC(=O)OCc1ccc([N+](=O)[O-])cc1)C(=O)N[C@H](/C=C/S(=O)(=O)c1ccccc1)CCc1ccccc1
Rhodesain
  Ki: 14 nM
[4]
  Kinact: 0.0043 min⁻¹
Procathepsin L [6]
  Ki: 0.25 µM
Procathepsin L [7]
  Kinact: 0.005 min⁻¹
[8]
  K: 304 ×10³ /M/min
Falcipain 2
  IC50: 1.32 µM
Plasmodium falciparum
  EC50: 2.31 µM
Procathepsin L [9]
  K: 22 ×10³ /M/min

## COC(=O)/C=C/[C@H](CCc1ccccc1)NC(=O)[C@H](CC(C)C)NC(=O)OCc1ccccc1
[1]
  EC50: 6.08 µM
Rhodesain
  Ki: 7.5 nM
[4]
  Kinact: 0.0038 min⁻¹
[5]
  EC50: 5.02 µM
Procathepsin L [6]
  Ki: 0.04 µM
Procathepsin L [7]
  Kinact: 0.0032 min⁻¹
[8]
  K: 509 ×10³ /M/min
Falcipain 2
  IC50: 9.53 µM
Plasmodium falciparum
  EC50: 4.4 µM
Procathepsin L [9]
  K: 81 ×10³ /M/min

## CC(=O)/C=C/[C@H](CCc1ccccc1)NC(=O)[C@H](CC(C)C)NC(=O)OCc1ccc([N+](=O)[O-])cc1
[1]
  EC50: 3.23 µM
Rhodesain
  Ki: 0.9 nM
[2]
  selectivity ratio at 48 h: 3.3
[3]
  CC50 at 48 h: 8.2 µM
[4]
  Kinact: 0.0027 min⁻¹
[5]
  EC50: 2.48 µM
Procathepsin L [6]
  Ki: 0.0035 µM
Procathepsin L [7]
  Kinact: 0.0026 min⁻¹
[8]
  K: 2970 ×10³ /M/min
Falcipain 2
  IC50: 0.11 µM
Plasmodium falciparum
  EC50: 2.74 µM
Procathepsin L [9]
  K: 739 ×10³ /M/min

## N#C/C=C/[C@H](CCc1ccccc1)NC(=O)[C@H](Cc1ccccc1)NC(=O)OCc1ccc([N+](=O)[O-])cc1
Rhodesain
  Ki: 1740 nM
[4]
  Kinact: 0.0004 min⁻¹
[8]
  K: 0.26 ×10³ /M/min
Falcipain 2
  IC50: > 50 µM
Plasmodium falciparum
  EC50: > 10 µM

## N#C/C=C/[C@H](CCc1ccccc1)NC(=O)[C@H](Cc1ccccc1)NC(=O)OCc1ccccc1
Rhodesain
  Ki: 46 nM
[4]
  Kinact: 0.0005 min⁻¹
Procathepsin L [6]
  Ki: 0.24 µM
Procathepsin L [7]
  Kinact: 0.0022 min⁻¹
[8]
  K: 12 ×10³ /M/min
Falcipain 2
  IC50: > 50 µM
Plasmodium falciparum
  EC50: > 10 µM
Procathepsin L [9]
  K: 9.3 ×10³ /M/min

## COC(=O)/C=C/[C@H](CCc1ccccc1)NC(=O)[C@H](CC(C)C)NC(=O)OCc1ccc([N+](=O)[O-])cc1
Rhodesain
  Ki: 17 nM
[4]
  Kinact: 0.0023 min⁻¹
Procathepsin L [6]
  Ki: 0.041 µM
Procathepsin L [7]
  Kinact: 0.0014 min⁻¹
[8]
  K: 152 ×10³ /M/min
Falcipain 2
  IC50: 9.63 µM
Plasmodium falciparum
  EC50: 3.97 µM
Procathepsin L [9]
  K: 35 ×10³ /M/min

## CCN(CC)CCCC(C)Nc1ccnc2cc(Cl)ccc12 (stereo not given) [CHLOROQUINE]
Plasmodium falciparum
  EC50: 0.057 µM

## CC(C)C[C@H](NC(=O)OCc1ccccc1)C(=O)N[C@H](/C=C/S(=O)(=O)c1ccccc1)CCc1ccccc1
[1]
  EC50: 2.5 µM
Rhodesain
  Ki: 9.1 nM
[2]
  selectivity ratio at 48 h: 4.6
[3]
  CC50 at 48 h: 12.2 µM
[4]
  Kinact: 0.0028 min⁻¹
[5]
  EC50: 2.62 µM
Procathepsin L [6]
  Ki: 0.00061 µM
Procathepsin L [7]
  Kinact: 0.0009 min⁻¹
[8]
  K: 342 ×10³ /M/min
Falcipain 2
  IC50: 0.78 µM
Plasmodium falciparum
  EC50: 1.53 µM
Procathepsin L [9]
  K: 1570 ×10³ /M/min

## CC(C)C[C@H](NC(=O)[C@H]1O[C@@H]1C(=O)O)C(=O)NCCCCN=C(N)N [E-64]
Rhodesain
  Ki: 35 nM
[4]
  Kinact: 0.009 min⁻¹
Procathepsin L [6]
  Ki: 0.03 µM
Procathepsin L [7]
  Kinact: 0.0032 min⁻¹
[8]
  K: 261 ×10³ /M/min
Falcipain 2
  IC50: 0.25 µM
Procathepsin L [9]
  K: 110 ×10³ /M/min

## CC(=O)/C=C/[C@H](CCc1ccccc1)NC(=O)[C@H](Cc1ccccc1)NC(=O)OCc1ccc([N+](=O)[O-])cc1
[1]
  EC50: 6.05 µM
Rhodesain
  Ki: 0.074 nM
[4]
  Kinact: 0.0017 min⁻¹
[5]
  EC50: 4.98 µM
Procathepsin L [6]
  Ki: 0.0022 µM
Procathepsin L [7]
  Kinact: 0.0016 min⁻¹
[8]
  K: 24400 ×10³ /M/min
Falcipain 2
  IC50: 0.78 µM
Plasmodium falciparum
  EC50: 7.18 µM
Procathepsin L [9]
  K: 737 ×10³ /M/min

## COC(=O)/C=C/[C@H](CCc1ccccc1)NC(=O)[C@H](Cc1ccccc1)NC(=O)OCc1ccc([N+](=O)[O-])cc1
[1]
  EC50: 97.2 µM
Rhodesain
  Ki: 3.6 nM
[4]
  Kinact: 0.0012 min⁻¹
Procathepsin L [6]
  Ki: 0.025 µM
Procathepsin L [7]
  Kinact: 0.0016 min⁻¹
[8]
  K: 347 ×10³ /M/min
Falcipain 2
  IC50: > 50 µM
Plasmodium falciparum
  EC50: > 10 µM
Procathepsin L [9]
  K: 64 ×10³ /M/min

## CC(C)C[C@H](NC(=O)OCc1ccccc1)C(=O)N[C@H](/C=C/C#N)CCc1ccccc1
Rhodesain
  Ki: 53 nM
[4]
  Kinact: 0.001 min⁻¹
Procathepsin L [6]
  Ki: 0.33 µM
Procathepsin L [7]
  Kinact: 0.0012 min⁻¹
[8]
  K: 19 ×10³ /M/min
Falcipain 2
  IC50: > 50 µM
Plasmodium falciparum
  EC50: > 10 µM
Procathepsin L [9]
  K: 3.8 ×10³ /M/min

## N=C(NCCCCCCNC(=N)NC(=N)Nc1ccc(Cl)cc1)NC(=N)Nc1ccc(Cl)cc1 [CHLORHEXIDINE]
[1]
  EC50: 0.67 µM
[5]
  EC50: 0.53 µM

## O=C(N[C@@H](Cc1ccccc1)C(=O)N[C@H](/C=C/S(=O)(=O)c1ccccc1)CCc1ccccc1)OCc1ccc([N+](=O)[O-])cc1
[1]
  EC50: 5.48 µM
Rhodesain
  Ki: 7.2 nM
[4]
  Kinact: 0.0024 min⁻¹
[5]
  EC50: 4.07 µM
Procathepsin L [6]
  Ki: 0.045 µM
Procathepsin L [7]
  Kinact: 0.003 min⁻¹
[8]
  K: 334 ×10³ /M/min
Falcipain 2
  IC50: > 50 µM
Plasmodium falciparum
  EC50: > 10 µM
Procathepsin L [9]
  K: 65 ×10³ /M/min
